Assay results reported in ChEMBL document CHEMBL4043263, “Identification of selective 8-(piperidin-4-yloxy)quinoline sulfone and sulfonamide histamine H1 receptor antagonists for use in allergic rhinitis” (Bioorg Med Chem Lett, 2017).
Blank lines part the entries; values can stand above or below the compound they belong to.

What was measured:
[1] = Dissociation constant, pKa of the compound; format: physicochemical
[2] = AUC (0 to last) in CD Sprague-Dawley rat at 3 mg/kg, po by LC-MS/MS analysis
[3] = Drug level in CD Sprague-Dawley rat brain at 1 mg/kg, iv administered via bolus dose measured after 5 mins by LC-MS/MS analysis; format: ADME, organism-based; details: read-out: Drug uptake
How it was run: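 Rats given a 1 mg/kg intravenous bolus; brain and blood sampled 5 min later. Reported as mean brain concentration (ng/g tissue) and brain:blood ratio.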

[4] = Ratio of drug level in brain to blood in CD Sprague-Dawley rat at 1 mg/kg, iv administered via bolus dose after 5 mins by LC-MS/MS analysis; format: ADME, organism-based; details: brain and blood
How it was run: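 Rats received a single intravenous bolus at 1 mg/kg. Brain and blood samples were taken 5 min after dosing. Brain concentration was expressed as ng/g tissue, and the brain:blood concentration ratio was calculated.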

[5] = Permeability in MDCK cells; format: ADME, cell-based, Canis lupus familiaris; details: dog, read-out: permeability
How it was run: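 Permeability measured across MDCK cell monolayers, reported in nm/s; n=3.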

[6] = Drug metabolism in human hepatocytes assessed as M24 formation by mass spectrometric analysis; format: ADME, cell-based, Hepatocyte
[7] = Drug uptake in arterial blood of ovalbumin-sensitized guinea pig model of histamine-induced allergic rhinitis at 1 mg/ml administered intranasally pretreated for 4 hrs followed by histamine challenge after 30 mins post atropine monohydrate hemisulfate addition; format: ADME, tissue-based, Cavia porcellus; details: in vivo, inhaled_or_intranasal, 0.5 h
How it was run: (§1)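 Arterial blood taken from guinea pigs immediately after nasal congestion was assessed, 4 or 25 h after an intranasal dose of 1 mg/mL solution (25 µL/nostril).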

Canis familiaris = assay: Blood clearance in Beagle dog at 0.5 mg/kg, iv administered via bolus dose or 1 mg/kg, po administered via gavage by LC-MS/MS analysis relative to liver blood flow; format: ADME, organism-based, Canis lupus familiaris; details: in vivo
[8] = Drug level in blood of ovalbumin-sensitized guinea pig model of histamine-induced allergic rhinitis; format: ADME, tissue-based, Cavia porcellus; details: read-out: Drug uptake; how it was run: as §1
Liver [9] = assay: Drug metabolism in mouse liver microsomes; format: ADME, microsome
How it was run: (§2)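 Intrinsic clearance measured in vitro with liver microsomes from mouse, rat, dog and human; expressed as mL/min/g tissue.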

[10] = Oral bioavailability in Beagle dog at 1 to 2 mg/kg administered via gavage by LC-MS/MS analysis; format: ADME, organism-based, Canis lupus familiaris; details: in vivo
How it was run: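 Beagle dogs given oral doses of 1 mg/kg (n=2) or 2 mg/kg (n=2) in H2O–PEG200–DMSO (50:45:5). Bioavailability is the mean of the four animals, referenced to a 1 mg/kg intravenous dose.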

[11] = Drug excretion in Beagle dog urine at 1 mg/kg, iv administered via bolus dose by LC-MS/MS analysis
[12] = Oral bioavailability in CD Sprague-Dawley rat at 10 mg/kg by LC-MS/MS analysis; format: ADME, organism-based; details: in vivo
How it was run: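 Three rats dosed orally at 10 mg/kg in 0.5% hydroxypropylmethyl cellulose. Bioavailability is a lower-bound estimate because the terminal phase was poorly defined.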

[13] = Volume of distribution at steady state in CD Sprague-Dawley rat at 1 mg/kg, iv or 3 mg/kg, po by LC-MS/MS analysis; format: ADME, organism-based; details: in vivo, read-out: Vdss
How it was run: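 CD rats (n=4) received a 1 mg/kg intravenous dose of the dihydrochloride salt as a solution in H2O–PEG200–DMSO (50:45:5). Steady-state volume of distribution was taken from the intravenous blood profile and reported as the mean.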

Liver [14] = assay: Drug metabolism in dog liver microsomes; format: ADME, Canis lupus familiaris, microsome; how it was run: as §2
[15] = Blood clearance in Beagle dog at 0.5 mg/kg, iv administered via bolus dose or 1 mg/kg, po administered via gavage by LC-MS/MS analysis; format: ADME, organism-based, Canis lupus familiaris
[16] = Drug metabolism in human hepatocytes assessed as M11 formation by mass spectrometric analysis; format: ADME, cell-based, Hepatocyte
Liver [17] = assay: Drug metabolism in human liver microsomes; format: ADME, microsome; how it was run: as §2
[18] = Drug metabolism in human hepatocytes assessed as M26 formation by mass spectrometric analysis; format: ADME, cell-based, Hepatocyte
[19] = Drug absorption in CD Sprague-Dawley rat hepatic portal vein at 3 mg/kg, po; format: ADME, organism-based; details: read-out: Drug absorption
How it was run: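 Rats given 3 mg/kg orally; the fraction of dose absorbed into the hepatic portal vein was calculated.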

[20] = Volume of distribution at steady state in Beagle dog at 0.5 mg/kg, iv administered via bolus dose or 1 mg/kg, po administered via gavage by LC-MS/MS analysis; format: ADME, organism-based, Canis lupus familiaris; details: in vivo, read-out: Vdss
in vivo = details: CD Sprague-Dawley, rat, brain and blood, po, 300 mg/kg
Rattus norvegicus = assay: Blood clearance in CD Sprague-Dawley rat at 1 mg/kg, iv or 3 mg/kg, po by LC-MS/MS analysis relative to liver blood flow; format: ADME, organism-based; details: in vivo
How it was run: (§3)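 CD rats dosed intravenously at 1 mg/kg (n=4) or orally at 3 mg/kg (n=3) as a solution in H2O–PEG200–DMSO (50:45:5). Blood clearance reported as mean and as % of liver blood flow; half-life taken from intravenous data.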

[21] = Drug metabolism in human hepatocytes assessed as M15 formation by mass spectrometric analysis; format: ADME, cell-based, Hepatocyte
[22] = Drug metabolism in human hepatocytes assessed as M19 formation by mass spectrometric analysis; format: ADME, cell-based, Hepatocyte
[23] = Drug uptake in arterial blood of ovalbumin-sensitized guinea pig model of histamine-induced allergic rhinitis at 1 mg/ml administered intranasally pretreated for 24 hrs followed by histamine challenge after 30 mins post atropine monohydrate hemisulfate addition; format: ADME, tissue-based, Cavia porcellus; details: in vivo, inhaled_or_intranasal, 0.5 h; how it was run: as §1
[24] = Bioavailability in CD Sprague-Dawley rat at 2 mg/kg, sc by LC-MS/MS analysis; format: ADME, organism-based; details: in vivo
How it was run: (§4)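 Single rat dosed subcutaneously at 2 mg/kg in DMSO–PEG 200–water (5:45:50). Bioavailability estimated against intravenous data.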

[25] = Elimination half life in Beagle dog at 0.5 mg/kg, iv administered via bolus dose or 1 mg/kg, po administered via gavage by LC-MS/MS analysis; format: ADME, organism-based, Canis lupus familiaris; details: in vivo, read-out: beta t1/2 (converted)
[26] = Elimination half life in CD Sprague-Dawley rat at 1 mg/kg, iv by LC-MS/MS analysis; format: ADME, organism-based; details: in vivo, read-out: beta t1/2 (converted); how it was run: as §3
[27] = Bioavailability in sc dosed CD Sprague-Dawley rat by LC-MS/MS analysis; format: ADME, organism-based; details: in vivo; how it was run: as §4
Liver [28] = assay: Drug metabolism in rat liver microsomes; format: ADME, microsome; how it was run: as §2
[29] = Drug level in CD Sprague-Dawley rat brain at 300 mg/kg, po measured after 30 mins by LC-MS/MS analysis; format: ADME, organism-based; details: read-out: Drug uptake
How it was run: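 Rats given a single 300 mg/kg oral dose; brain and blood sampled 30 min later. Reported as brain concentration (ng/g) and brain:blood ratio.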

[30] = Drug excretion in Beagle dog urine at 1 mg/kg, po administered via gavage by LC-MS/MS analysis; format: ADME, organism-based, Canis lupus familiaris; details: read-out: Drug excretion
How it was run: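 Parent compound measured in urine of dogs after intravenous (1 mg/kg) or oral dosing; expressed as % of dose.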

[31] = Blood clearance in CD Sprague-Dawley rat at 1 mg/kg, iv or 3 mg/kg, po by LC-MS/MS analysis; format: ADME, organism-based; how it was run: as §3

pKa [1]: 8.5
Compound: CCCCc1cc(OC2CCN(CCCNS(=O)(=O)CC)CC2)c2ncccc2c1

AUC(0-t) [2]: 568 ng·h/mL | pKa [1]: 7.9 | concentration at 5 min [3]: 62 ng/g | Kp at 5 min [4]: 0.09
Compound: CCCCc1cc(OC2CCN(CCCS(=O)(=O)CC)CC2)c2ncccc2c1.Cl.Cl

pKa [1]: 6.5
Compound: CCCCc1cc(OC2CCN(CCS(=O)(=O)CC)CC2)c2ncccc2c1

The next lines start with the compound.

Compound: CCCCc1cc(OC2CCN(CCCS(=O)(=O)C(C)(C)C)CC2)c2ncccc2c1
pKa [1]: 8 | concentration at 5 min [3]: 133 ng/g | Kp at 5 min [4]: 0.77

Compound: CCCCc1cc(OC2CCN(CCCCNS(=O)(=O)CC)CC2)c2ncccc2c1.Cl.Cl
Papp [5]: 5.2 ×10⁻⁶ cm/s | Drug metabolism [6]: Metabolite_Detected | Drug uptake [7]: Active | CL (Canis familiaris): 65% | concentration [8]: 7 nM | Drug metabolism (Liver [9]): 3.7 mL/min/g | bioavailability [10]: 5% | AUC(0-t) [2]: 62 ng·h/mL | dose excreted [11]: < 1% | bioavailability [12]: 4 to 9% | concentration at 5 min [3]: 26 ng/g | Vd [13]: 4.2 L/kg | Drug metabolism (Liver [14]): 3.6 mL/min/g | clearance [15]: 20 mL/min/kg | Drug metabolism [16]: Metabolite_Detected | Drug metabolism (Liver [17]): 1.4 mL/min/g | Drug metabolism [18]: Metabolite_Detected | Fa [19]: 13 to 16% | Vd [20]: 4.5 L/kg | Kp at 0.5 h (in vivo): 11 | CL (Rattus norvegicus): 45% | Drug metabolism [21]: Metabolite_Detected | Drug metabolism [22]: Metabolite_Detected | Drug uptake [23]: Active | bioavailability [24]: 45% | half-life [25]: 3.8 h | half-life [26]: 1.8 h | bioavailability [27]: 45% | Drug metabolism (Liver [28]): 2.9 mL/min/g | concentration at 0.5 h [29]: 14500 ng/g | dose excreted [30]: < 0.1% | clearance [31]: 38 mL/min/kg | Kp at 5 min [4]: 0.1
